Columns and labels:
Mus musculus [1] = species on record: Mus musculus; assay: Binding affinity to prostaglandin receptor in Charles River CD-1 mouse ovary assessed as increase in cAMP accumulation using [8-14C]adenine at 100 ug/ml after 30 mins relative to control; format: tissue-based; conditions: Female gonad
Method in brief: (§1)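 Virgin female mice over 70 days old; three ovaries per tube (15-25 mg), denuded of fat, preincubated 60 min at 37 °C in aerated Krebs-Ringer phosphate buffer pH 7.2 with 1 μCi [8-14C]adenine to label ATP. Then 0.2 mL 0.05 M theophylline in 0.15 M NaCl plus compound in 0.1 mL Me2SO added; 30 min, 37 °C. TCA stop, homogenization, [14C]-cAMP isolated including paper chromatography.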

Mus musculus [2] = species on record: Mus musculus; assay: Binding affinity to prostaglandin receptor in Charles River CD-1 mouse ovary assessed as increase in cAMP accumulation using [8-14C]adenine at 25 ug/ml after 30 mins relative to control; format: tissue-based; conditions: Female gonad; method in brief: as §1
[3] = Retardation factor, Rf of the compound; format: physicochemical
Method in brief: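 Thin-layer chromatography on SiO2 plates; eluent A, CHCl3-CH3OH-HOAc (98:1:1), other eluents as designated.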

Mus musculus [4] = species on record: Mus musculus; assay: Binding affinity to prostaglandin receptor in Charles River CD-1 mouse ovary assessed as increase in cAMP accumulation using [8-14C]adenine at 1 ug/ml after 30 mins relative to control; format: tissue-based; conditions: Female gonad; method in brief: as §1
Mus musculus [5] = species on record: Mus musculus; assay: Binding affinity to prostaglandin receptor in Charles River CD-1 mouse ovary assessed as increase in cAMP accumulation using [8-14C]adenine at 10 ug/ml after 30 mins relative to control; format: tissue-based; conditions: Female gonad; method in brief: as §1
Rattus norvegicus = species on record: Rattus norvegicus; assay: Displacement of [3H-PGE1] from Sprague-Dawley rat kidney prostaglandin receptor after 60 mins by scintillation counting analysis
Method in brief: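 Kidney plasma membrane binding fraction from male rats (120-150 g); 125 μg of it incubated with 0.4 ng [3H]-PGE1 and test compound, 60 min, 37 °C. Diluted with 0.01 M Tris HCl-saline pH 7.5, bound label collected by filtration, rinsed, counted by liquid scintillation. Duplicate runs at each of three concentrations.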

Mus musculus [6] = species on record: Mus musculus; assay: Binding affinity to prostaglandin receptor in Charles River CD-1 mouse ovary assessed as increase in cAMP accumulation using [8-14C]adenine at 50 ug/ml after 30 mins relative to control; format: tissue-based; conditions: Female gonad; method in brief: as §1
Mus musculus [7] = species on record: Mus musculus; assay: Binding affinity to prostaglandin receptor in Charles River CD-1 mouse ovary assessed as increase in cAMP accumulation using [8-14C]adenine at 200 ug/ml after 30 mins relative to control; format: tissue-based; conditions: Female gonad; method in brief: as §1
Mus musculus [8] = species on record: Mus musculus; assay: Binding affinity to prostaglandin receptor in Charles River CD-1 mouse ovary assessed as increase in cAMP accumulation using [8-14C]adenine at 0.1 ug/ml after 30 mins relative to control; format: tissue-based; conditions: Female gonad; method in brief: as §1
Mus musculus [9] = species on record: Mus musculus; assay: Binding affinity to prostaglandin receptor in Charles River CD-1 mouse ovary assessed as increase in cAMP accumulation using [8-14C]adenine at 0.01 ug/ml after 30 mins relative to control; format: tissue-based; conditions: Female gonad; method in brief: as §1
Mus musculus [10] = species on record: Mus musculus; assay: Binding affinity to prostaglandin receptor in Charles River CD-1 mouse ovary assessed as increase in cAMP accumulation using [8-14C]adenine at 0.05 ug/ml after 30 mins relative to control; format: tissue-based; conditions: Female gonad; method in brief: as §1
[11] = Dissociation constant, pKa of the compound; format: physicochemical

fold change (FC) (Mus musculus [1]) | fold change (FC) (Mus musculus [2]) | Rf [3] | fold change (FC) (Mus musculus [4]) | fold change (FC) (Mus musculus [5]) | Activity (Rattus norvegicus) | fold change (FC) (Mus musculus [6]) | fold change (FC) (Mus musculus [7]) | fold change (FC) (Mus musculus [8]) | fold change (FC) (Mus musculus [9]) | fold change (FC) (Mus musculus [10]) | pKa [11] | Compound
62 | 62 |  | 54 | 60 | 1 ngequiv |  |  | 29 | 8 | 25 |  | CCCCC[C@H](O)/C=C/[C@H]1[C@H](O)CC(=O)[C@@H]1CCCCCCC(=O)O
18 | 8 | 0.15 | 0.9 |  | 4.6 µgequiv |  |  |  |  |  | 5.25 | CCCCCC(O)CCC1CCC(=O)N1CCCCCCC(=O)O (mixture of isomers)
 | 26 |  | 10 | 25 |  | 19 |  |  |  |  |  | CCCCC[C@H](O)CC[C@H]1CCC(=O)[C@@H]1CCCCCCC(=O)O
25 | 8 | 0.12 | 1.4 |  | 0.39 µgequiv |  |  |  |  |  |  | CCCCCC(O)CCC1SCC(=O)N1CCCCCCC(=O)O (mixture of isomers)

Continued, molecule first:

Compound | fold change (FC) (Mus musculus [1]) | fold change (FC) (Mus musculus [2]) | Rf [3] | fold change (FC) (Mus musculus [4]) | fold change (FC) (Mus musculus [5]) | Activity (Rattus norvegicus) | fold change (FC) (Mus musculus [6]) | fold change (FC) (Mus musculus [7]) | fold change (FC) (Mus musculus [8]) | fold change (FC) (Mus musculus [9]) | fold change (FC) (Mus musculus [10]) | pKa [11]
O=C(O)CCCCCCN1C(=O)CS(=O)(=O)C1CCC(O)COc1ccc(F)cc1 (mixture of isomers) | 7 | 2 | 0.13 |  |  |  |  |  |  |  |  | 
CCCCCC(O)CCCC(CCCCCCC(=O)O)C(C)=O (configuration not stated) | 23 | 14 |  | 2 | 11 | 833 ngequiv | 16 | 16 |  |  |  | 
CCCCCC(O)CCC1N(CCCCCCC(=O)O)C(=O)CS1(=O)=O (mixture of isomers) | 37 | 27 | 0.24 | 5 | 23 | 0.06 µgequiv |  |  |  |  |  | 
CCCCCCCCC1CCC(=O)N1CCCCCCC(=O)O (racemic) | 13 | 8 | 0.25 | 0.7 |  | 8.3 µgequiv |  |  |  |  |  | 
CCCCCCCCC1C(=O)NC(=O)N1CCCCCCC(=O)O (racemic) | 6 | 3 | 0.2 |  |  | 5 µgequiv |  |  |  |  |  | 
CCCCCC(O)CCCC(CCCCCCC(=O)O)S(C)(=O)=O (configuration not stated) | 38 | 27 |  | 14 | 24 |  |  |  | 2 |  |  | 
CCCCCCCCc1c[nH]c(=O)n1CCCCCCC(=O)O | 9 | 5 | 0.84 |  |  | 19.6 µgequiv |  |  |  |  |  | 
